Measurements as given in ChEMBL document CHEMBL5036385, “Piperazinobenzodiazepinones: New Encephalitic Alphavirus Inhibitors via Ring Expansion of 2-Dichloromethylquinazolinones” (ACS Med Chem Lett, 2022).
Converted amounts (≈) assume the structure as drawn. The source made the active and inactive calls. The calls are words filed in the database; no cut-off is given here.

How the values were obtained:
[1] = tested on: Eastern equine encephalitis virus; assay: Antiviral activity against eastern equine encephalitis virus infected in African green monkey Vero 76 cells assessed as reduction on virus yield at 5 uM after 18 hrs of post infection; assay type: functional
[2] = tested on: Eastern equine encephalitis virus; assay: Antiviral activity against Eastern equine encephalitis virus co-culture with brain Primary neuron cells HNC001 as reduction on virus titre at 1 uM in Vero 76 cells measured after 18 hrs by TCID50-MTT assay; assay type: functional, organism-based
[3] = tested on: Eastern equine encephalitis virus; assay: Antiviral activity against Eastern equine encephalitis virus co-culture with brain Primary neuron cells HNC001 as reduction on virus titre at 5 uM in Vero 76 cells measured after 18 hrs by TCID50-MTT assay; assay type: functional, organism-based
[4] = tested on: Venezuelan equine encephalitis virus; assay: Antiviral activity against Venezuelan equine encephalitis virus infected in African green monkey Vero 76 cells assessed as reduction on virus yield at 5 uM after 18 hrs of post infection; assay type: functional
Vero 76 = assay: Cytotoxicity against African green monkey Vero 76 assessed as reduction in cell viability measured after 72 hrs; assay type: cell-based; settings: chlorocebus sabaeus, vero 76, 72 h
Summary of the method: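 Uninfected Vero 76 cells were exposed to compound, and viability was assessed 72 h post-treatment.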

[5] = tested on: Venezuelan equine encephalitis virus; assay: Antiviral activity against Venezuelan equine encephalitis virus co-culture with brain Primary neuron cells HNC001 as reduction on virus titre at 5 uM in Vero 76 cells measured after 18 hrs by TCID50-MTT assay; assay type: functional, organism-based
[6] = tested on: Eastern equine encephalitis virus; assay: Antiviral activity against eastern equine encephalitis virus infected in African green monkey Vero 76 cells assessed as virus induced cytopathic effect measured after 48 hrs; assay type: functional, organism-based; settings: Vero 76, 48 h
[7] = tested on: Venezuelan equine encephalitis virus; assay: Antiviral activity against Venezuelan equine encephalitis virus infected in African green monkey Vero 76 cells assessed as virus induced cytopathic effect measured after 48 hrs; assay type: functional, organism-based; settings: Vero 76, 48 h
[8] = tested on: Venezuelan equine encephalitis virus; assay: Antiviral activity against Venezuelan equine encephalitis virus co-culture with brain Primary neuron cells HNC001 as reduction on virus titre at 1 uM in Vero 76 cells measured after 18 hrs by TCID50-MTT assay; assay type: functional, organism-based
[9] = Aqueous solubility of compound at pH 7.4 measured after 1460 min by HPLC analysis; assay type: physicochemical; settings: buffer
Summary of the method: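 Kinetic solubility was measured in aqueous PBS buffer at pH 7.4.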

[10] = Metabolic stability in CD-1 mouse liver microsomes assessed as half life measured at 60 mins in presence of NADPH by LC-MS/MS analysis; assay type: ADME, Microsome; settings: 1 h
Summary of the method: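 Half-life was determined from stability in CD-1 mouse liver microsomes.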

| SMILES | Activity [1] | Activity [2] | Activity [3] | Activity [4] | CC50 (Vero 76) [µM] | Activity [5] | EC50 [6] [µM] | EC50 [7] [µM] | Activity [8] | solubility kinetic at 24.33 h [9] [µM] | t1/2 [10] [min] |
| --- | --- | --- | --- | --- | --- | --- | --- | --- | --- | --- | --- |
| COc1ccc(N2C(=O)c3cc(C#N)cc(-c4ccc(C)nc4)c3N=C3[C@@H]2N(C)CCN3C)cc1F | 5.9 | inactive | Active | 2.7 | > 30 | Active | 0.26 | 0.33 | inactive | – | – |
| COc1cccc(N2C(=O)c3cc([N+](=O)[O-])ccc3N=C3C2N(C)CCN3C)c1 (configuration not stated) | 5.7 | – | – | 2.4 | > 30 | – | 0.5 | 0.53 | – | – | – |
| COc1ccc(N2C(=O)c3cc([N+](=O)[O-])ccc3N=C3C2N(C2CCCCC2)CCN3C)cc1 (configuration not stated) | – | – | – | – | > 30 | – | 6.2 | 7 | – | – | – |
| CN1CCN(C)C2C1=Nc1ccc([N+](=O)[O-])cc1C(=O)N2c1ccc(F)cc1 (configuration not stated) | 6.1 | – | – | 2.9 | > 30 | – | 0.11 | 0.15 | – | – | – |
| CN1CCN(C)C2C1=Nc1ccc(C#N)cc1C(=O)N2c1ccccc1 (configuration not stated) | – | – | – | – | > 30 | – | 4.4 | 7 | – | – | – |
| CN1CCN(C)C2C1=Nc1ccc(F)cc1C(=O)N2c1ccccc1 (configuration not stated) | – | – | – | – | > 30 | – | > 30 | > 30 | – | – | – |
| COc1ccc(N2C(=O)c3cc([N+](=O)[O-])ccc3N=C3[C@@H]2N(C)[C@@H]2CCCC[C@H]2N3C)cc1 | – | – | – | – | > 30 | – | 4.5 | 4.7 | – | – | – |
| COc1ccc(N2C(=O)c3cc([N+](=O)[O-])ccc3N=C3C2N(C)CCN3C)cc1F (configuration not stated) | 7.7 | – | Active | 3.7 | > 30 | Active | – | 0.048 | – | 0.5 (≈ 0.207 µg/mL) | 10 |
| COc1ccc(N2C(=O)c3cc([N+](=O)[O-])ccc3N=C3[C@H]2N(C)[C@H]2CCCC[C@@H]2N3C)cc1 | – | – | – | – | – | – | 3.8 | 5.6 | – | – | – |
| COc1ccc(N2C(=O)c3cc(C#N)ccc3N=C3C2N(C)CCN3C)cc1 (configuration not stated) | – | – | – | – | > 30 | – | 2.5 | 4.2 | – | – | – |
| COc1ccc(N2C(=O)c3cc(C#N)cc(-c4ccc(C)nc4)c3N=C3C2N(C)CCN3C)cc1F (racemic) | 6.9 | inactive | Active | 5.2 | 23.3 | Active | 0.16 | 0.24 | inactive | 2 (≈ 0.969 µg/mL) | 45 |
| COc1ccc(N2C(=O)c3cc(C#N)cc(Br)c3N=C3C2N(C)CCN3C)cc1F (configuration not stated) | – | – | – | – | > 30 | – | 3.2 | 4.1 | – | – | – |
| COc1ccc(N2C(=O)c3cc([N+](=O)[O-])ccc3N=C3C2N(Cc2ccccc2)CCN3C)cc1 (configuration not stated) | – | – | – | – | > 30 | – | 3.2 | 3 | – | – | – |
| COc1ccc(N2C(=O)c3cc([N+](=O)[O-])ccc3N=C3C2N(C)CCN3C)cc1 (configuration not stated) | 7.9 | – | Active | 5.5 | > 30 | Active | 0.033 | – | – | 0.7 (≈ 0.277 µg/mL) | 10 |
| COc1ccc(N2C(=O)c3cc(C#N)cc(-c4ccc(C)nc4)c3N=C3[C@H]2N(C)CCN3C)cc1F | 5.2 | inactive | Active | 6.1 | – | Active | 0.3 | 0.5 | inactive | – | – |
| CN1CCN(C)C2C1=Nc1cc([N+](=O)[O-])ccc1C(=O)N2c1ccccc1 (configuration not stated) | – | – | – | – | > 30 | – | > 30 | > 30 | – | – | – |
| COc1ccc(N2C(=O)c3cc([N+](=O)[O-])ccc3N=C3C2N(Cc2ccccc2)CCN3Cc2ccccc2)cc1 (configuration not stated) | – | – | – | – | > 30 | – | 13.8 | 19.8 | – | – | – |
| CN1CCN(C)C2C1=Nc1ccc([N+](=O)[O-])cc1C(=O)N2c1ccccc1 (configuration not stated) | 5.7 | – | – | 2.6 | > 30 | – | – | 0.12 | – | – | – |
| COc1ccc(N2C(=O)c3cc(C#N)cc(N4CCOCC4)c3N=C3C2N(C)CCN3C)cc1F (configuration not stated) | 4 | – | – | 2.5 | > 30 | – | 1.9 | 2.5 | – | – | – |
